The values below come from ChEMBL document CHEMBL3259708, “Thienoquinolines as novel disruptors of the PKCε/RACK2 protein-protein interaction” (J Med Chem, 2014).

Activity calls are given as the source filed them. The rule behind the calls is not given here.

Series [1] deals with Protein kinase C eta type (Homo sapiens) (UniProt P24723). As to the kind of experiment: Inhibition of PKCeta (unknown origin) at 50 uM.
For series [2], the system named is HeLa. Description: Antiproliferative activity against human HeLa cells expressing luciferase gene up to 50 uM. The format is cell-based. In outline: (§1)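 HeLa-HLR and PC-3 cells seeded ~10 000/well; agent added after 4 h at various concentrations for 72 h; growth read by SRB assay; mean ±SD of three independent experiments, triplicate samples each.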
The target in series [3] is Protein kinase C alpha type (Homo sapiens) (UniProt P17252). As to the kind of experiment: Inhibition of PKCalpha (unknown origin) at 50 uM.
The target of series [4] is T1, Protein kinase C epsilon type (Homo sapiens) (UniProt Q02156).
T1 sequence (whole entry): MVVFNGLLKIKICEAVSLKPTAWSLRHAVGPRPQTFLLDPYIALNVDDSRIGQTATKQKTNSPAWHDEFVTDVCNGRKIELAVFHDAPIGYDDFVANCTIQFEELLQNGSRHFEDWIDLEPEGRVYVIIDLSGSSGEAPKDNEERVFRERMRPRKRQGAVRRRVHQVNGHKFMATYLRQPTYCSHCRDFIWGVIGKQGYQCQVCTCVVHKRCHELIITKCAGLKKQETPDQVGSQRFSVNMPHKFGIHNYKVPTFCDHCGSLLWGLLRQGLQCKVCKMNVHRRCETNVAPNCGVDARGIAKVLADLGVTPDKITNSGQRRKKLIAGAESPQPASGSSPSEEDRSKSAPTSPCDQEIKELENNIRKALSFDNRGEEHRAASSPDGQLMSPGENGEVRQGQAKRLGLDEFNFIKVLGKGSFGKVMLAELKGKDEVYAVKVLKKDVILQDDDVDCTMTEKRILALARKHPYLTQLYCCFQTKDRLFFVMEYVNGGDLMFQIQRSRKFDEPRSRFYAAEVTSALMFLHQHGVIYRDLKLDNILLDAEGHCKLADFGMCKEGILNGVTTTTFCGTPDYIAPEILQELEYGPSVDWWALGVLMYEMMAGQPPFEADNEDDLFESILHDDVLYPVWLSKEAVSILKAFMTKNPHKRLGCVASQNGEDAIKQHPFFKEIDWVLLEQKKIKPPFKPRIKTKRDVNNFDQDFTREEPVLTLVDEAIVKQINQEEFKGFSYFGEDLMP
As to the kind of experiment: (§2) Inhibition of recombinant PKCepsilon (unknown origin)-MBP-tagged RACK2 interaction after 1 hr by ELISA-based assay relative to untreated control. In outline:
(§3)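 ELISA: plates coated with 100 ng recombinant PKCε in 20 mM Tris-HCl/100 mM NaCl pH 7.5 overnight at 4 °C, blocked with 3% BSA; PKCε activated 10 min at 30 °C with 60 μg/mL phosphatidylserine and 100 nM TPA; RACK2-MBP preincubated with agent 30 min, then 500 ng added for 1 h binding; anti-RACK2/HRP detection, ABTS at 420 nm; four experiments, quadruplicates, normalized to control; IC50 via CalcuSyn.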
(In an ELISA, binding on a coated surface is turned into a signal by an enzyme label.)

The target of series [5] is T2, Protein kinase C epsilon type (Homo sapiens, UniProt Q02156).
T2 sequence (Q02156 whole entry): T1 sequence (whole entry)
The description is as §2. A digest of the protocol:
as §3

The target in series [6] is T1, Protein kinase C epsilon type (Homo sapiens). Description: (§4) Inhibition of PKCepsilon-induced phosphorylation of Elk1 in human HeLa cells after 4 hrs by luciferase reporter gene assay. The format is cell-based. A digest of the protocol:
(§5)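 PathDetect HeLa-HLR Elk-1 trans-reporting cells (200 000/well, grown 24 h) starved 16 h in 0.5% FBS medium; agent 30 min, 50 nM TPA 5 min, washed, then 4 h in starvation medium with agent; luciferase read on 20 μg lysate protein; mean ±SD of three experiments normalized to control; IC50 by CalcuSyn.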
(In general: In a reporter assay the amount or activity of a reporter protein is the signal.)

The target in series [7] is T2, Protein kinase C epsilon type. Described as §4. The format is cell-based. In outline: as §5
For series [8], the target named is Ribosomal protein S6 kinase alpha-3 (Homo sapiens) (UniProt P51812). Description: Inhibition of RSK2 (unknown origin) at 25 uM; values are per cent of control.
Sequence of Ribosomal protein S6 kinase alpha-3 (Homo sapiens) (P51812 whole entry): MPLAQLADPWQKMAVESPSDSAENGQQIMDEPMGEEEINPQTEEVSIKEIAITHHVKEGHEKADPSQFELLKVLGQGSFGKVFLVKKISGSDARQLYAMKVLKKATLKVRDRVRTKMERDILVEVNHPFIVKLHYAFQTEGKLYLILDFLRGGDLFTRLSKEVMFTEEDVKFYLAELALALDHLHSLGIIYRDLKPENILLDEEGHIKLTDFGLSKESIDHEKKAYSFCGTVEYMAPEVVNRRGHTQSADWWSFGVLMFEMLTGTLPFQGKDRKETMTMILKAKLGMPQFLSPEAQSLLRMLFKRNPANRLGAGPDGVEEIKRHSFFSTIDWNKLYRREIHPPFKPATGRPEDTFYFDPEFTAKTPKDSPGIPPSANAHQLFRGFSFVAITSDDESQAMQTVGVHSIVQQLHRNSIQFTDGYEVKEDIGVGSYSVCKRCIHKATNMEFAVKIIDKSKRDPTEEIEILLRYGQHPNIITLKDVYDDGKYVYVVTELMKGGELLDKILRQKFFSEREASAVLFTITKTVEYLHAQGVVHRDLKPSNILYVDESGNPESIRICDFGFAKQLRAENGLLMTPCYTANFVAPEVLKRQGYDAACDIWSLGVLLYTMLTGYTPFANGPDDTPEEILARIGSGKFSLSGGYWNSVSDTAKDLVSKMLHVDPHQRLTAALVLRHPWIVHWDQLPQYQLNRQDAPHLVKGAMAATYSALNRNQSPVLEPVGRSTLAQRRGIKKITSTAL
In series [9] the test system is HeLa. Description: Antiinvasive activity against human HeLa cells expressing doxycycline-inducible PKCepsilon at 25 uM after 24 hrs. In kind it is functional, cell-based. In outline: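 Invasion of HeLa cells carrying doxycycline-inducible constitutively active PKCε, PKCε expression induced with doxycycline, through reconstituted basement membrane matrix using a commercial invasion kit per manufacturer; mean of three experiments, normalized to control (100%), t test.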

For series [10], the target named is Protein kinase C delta type (Homo sapiens) (UniProt Q05655). Description: Inhibition of PKCdelta translocation to cell membrane in human PC3 cells at 25 to 50 uM by densitometric analysis. In kind it is cell-based. Particulars: PC-3. In outline:
(§6)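 PC-3 cells starved 16 h, agent 30 min, then 50 nM TPA 5 min; lysed and split into cytosolic and membrane fractions; Western blot for PKCε, PKCε pSer729 or PKCδ, with IGFI-βR (membrane) and GAPDH (cytosol) loading controls; densitometry of four independent experiments, normalized to control, t test.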

The target of series [11] is T1, Protein kinase C epsilon type (Homo sapiens). Description: Inhibition of phosphorylated form of PKCepsilon translocation to cell membrane in human PC3 cells at 25 to 50 uM by densitometric analysis. The format is cell-based. Particulars: PC-3. In outline: as §6
Series [12] has the same target. As to the kind of experiment: Inhibition of PKCepsilon translocation to cell membrane in human PC3 cells at 25 to 50 uM by densitometric analysis. The format is cell-based. Conditions: PC-3. A digest of the protocol:
as §6

Series [13] shares this target. Description: Inhibition of TPA-induced PKCepsilon Ser729 phosphorylation in human PC3 cell membrane at 25 to 50 uM by densitometric analysis. In kind it is cell-based. Particulars: PC-3. A digest of the protocol:
as §6

The test system of the next series is PC-3. Description: Antiproliferative activity against human PC3 cells expressing luciferase gene up to 50 uM. In kind it is cell-based. In outline:
as §1

The species entered for the next series is Gallus gallus. As to the kind of experiment: Antiangiogenic activity in chicken egg assessed as inhibition of VEGF-induced angiogenesis at 10 ng after 5 days by microscopic analysis. The format is functional. A digest of the protocol:
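Hen eggs incubated 3 days at 37 °C, opened, incubated 7 more days; VEGF and test agent added on day 10; after 5 further days, vessel formation inspected by microscope.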

The subject of series [14] is HeLa. As to the kind of experiment: Antimigratory activity against human HeLa cells expressing doxycycline-inducible PKCepsilon at 25 uM after 24 hrs by scratch migration assay. In kind it is functional, cell-based. A digest of the protocol: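 HeLa cells carrying doxycycline-inducible constitutively active PKCε grown to log phase; ~1 mm scratch made in monolayer with pipet tip, washed with PBS, then given 2 μg/mL doxycycline plus 25 μM test agent for 24 h; controls untreated or doxycycline plus DMSO; gap closure viewed by microscope.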

Sequence of Protein kinase C delta type (Homo sapiens) (Q05655 whole entry, looked up): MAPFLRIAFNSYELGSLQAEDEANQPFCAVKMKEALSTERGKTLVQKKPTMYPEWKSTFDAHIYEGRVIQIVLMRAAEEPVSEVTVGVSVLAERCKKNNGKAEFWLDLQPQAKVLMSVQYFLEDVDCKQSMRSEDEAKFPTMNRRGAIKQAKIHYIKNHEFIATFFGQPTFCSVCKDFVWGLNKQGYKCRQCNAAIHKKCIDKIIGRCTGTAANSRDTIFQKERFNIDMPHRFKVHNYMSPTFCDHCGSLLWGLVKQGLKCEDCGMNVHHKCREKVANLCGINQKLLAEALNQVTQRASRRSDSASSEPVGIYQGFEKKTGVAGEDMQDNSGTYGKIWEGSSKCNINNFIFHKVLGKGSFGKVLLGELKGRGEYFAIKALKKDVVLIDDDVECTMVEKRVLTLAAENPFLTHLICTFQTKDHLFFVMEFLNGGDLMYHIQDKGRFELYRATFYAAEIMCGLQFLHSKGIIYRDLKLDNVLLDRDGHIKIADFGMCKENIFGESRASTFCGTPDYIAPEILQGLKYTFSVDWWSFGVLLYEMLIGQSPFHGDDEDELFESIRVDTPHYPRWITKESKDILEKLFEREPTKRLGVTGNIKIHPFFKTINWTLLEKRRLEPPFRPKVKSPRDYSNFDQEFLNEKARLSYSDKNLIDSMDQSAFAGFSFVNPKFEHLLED
Sequence of Protein kinase C eta type (Homo sapiens) (P24723 whole entry): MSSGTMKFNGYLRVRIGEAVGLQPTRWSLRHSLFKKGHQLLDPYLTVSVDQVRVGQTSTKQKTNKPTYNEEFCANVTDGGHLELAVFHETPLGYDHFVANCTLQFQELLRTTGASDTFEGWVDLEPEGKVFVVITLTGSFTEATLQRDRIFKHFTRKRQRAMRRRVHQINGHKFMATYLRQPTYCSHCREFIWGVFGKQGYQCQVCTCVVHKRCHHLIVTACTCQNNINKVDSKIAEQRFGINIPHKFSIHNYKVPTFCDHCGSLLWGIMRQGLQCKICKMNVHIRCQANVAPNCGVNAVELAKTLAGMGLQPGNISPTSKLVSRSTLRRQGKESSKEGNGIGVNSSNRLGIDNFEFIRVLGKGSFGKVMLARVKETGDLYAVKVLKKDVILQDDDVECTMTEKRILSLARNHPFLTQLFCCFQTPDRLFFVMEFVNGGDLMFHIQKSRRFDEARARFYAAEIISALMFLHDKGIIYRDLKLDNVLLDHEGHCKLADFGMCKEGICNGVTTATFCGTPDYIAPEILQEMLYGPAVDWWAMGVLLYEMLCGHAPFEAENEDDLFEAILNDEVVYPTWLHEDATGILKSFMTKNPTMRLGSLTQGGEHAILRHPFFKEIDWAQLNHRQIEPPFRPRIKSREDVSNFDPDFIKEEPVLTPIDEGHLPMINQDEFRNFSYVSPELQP

Consider `CC(=O)c1cccc(NC(=O)c2sc3nc4cc5c(cc4cc3c2N)OCCO5)c1`, for which the inhibition – broadly, the percentage by which the read-out fell short of the control – is 80% in [1], 80% in [3], “Dose-dependent effect” in series [4] and “Dose-dependent effect” in series [6]. Also, the Activity result with HeLa [2] and with PC-3 was “Non-toxic” in each case. Besides, the concentration for half-maximal inhibition (IC50) (commonly the midpoint of a concentration-inhibition curve) was determined as 5.9 µM in series [5] and 11.2 µM in series [7]. Moreover, in series [8], the residual activity (usually the share of the control activity or signal that is left under treatment) was found to be 27%. Also, the inhibition result (with HeLa [9]; in series [11]; in [12]; in the series listed under Gallus gallus; with HeLa [14]) was “Active” in each case. Besides, the inhibition result in [10] and in series [13] was “inactive” throughout.
